How the values were obtained:
[1] = Solubility ratio for sickle cell haemoglobin in presence and absence of compound; format: ADME
Method in brief: (§1)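 HbS purified from red cells by DEAE-Sephacel chromatography and held in 150 mM phosphate, pH 7.4. Compound was added as its sodium salt in 0.15 M phosphate, pH 7.4, and incubated with HbS overnight at 4°C. Samples were sealed in EPR tubes and spun at 150000 g for 2.5 h at 35°C.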

[2] = Solubility ratio of the sickle cell haemoglobin with compound to sickle cell haemoglobin with out compound at 10 mM; format: ADME; settings: 10000 µM
Method in brief: as §1, with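 “4°C. Sodium dithionite was then added (final 58.88 mM, final HbS about 24 g%).” for “4°C.”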

[3] = Solubility ratio of the sickle cell haemoglobin with compound to sickle cell haemoglobin with out compound at 3 mM; format: ADME; settings: 3000 µM; method in brief: as §1
[4] = Solubility ratio of the sickle cell haemoglobin with compound to sickle cell haemoglobin with out compound at 7 mM; format: ADME; settings: 7000 µM; method in brief: as §1
[5] = (§2) Solubility ratio of the sickle cell haemoglobin with compound to sickle cell haemoglobin with out compound at 9 mM; format: ADME; settings: 9000 µM; method in brief: as §1
[6] = system: Canis familiaris; test: Diuretic activity of compound measured in dog urine after intravenous administration of 5 mg/kg
[7] = system: Canis familiaris; test: Diuretic activity of compound measured in dog urine after intravenous injection of 5 mg/kg; format: functional, Canis lupus familiaris
[8] = Solubility ratio of the sickle cell haemoglobin with compound to sickell cell haemoglobin with out compound at 10 mM; format: ADME; settings: 10000 µM
Method in brief: as §1, with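 “4°C. Sodium dithionite was then added (final 58.88 mM, final HbS about 24 g%).” for “4°C.”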

[9] = Solubility ratio of the sickle cell haemoglobin with compound to sickell cell haemoglobin with out compound at 5 mM; format: ADME; settings: 5000 µM
Method in brief: as §1, with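 “4°C. Sodium dithionite was then added (final 58.88 mM, final HbS about 24 g%).” for “4°C.”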

[10] = Solubility ratio of the sickle cell haemoglobin with compound to sickle cell haemoglobin without compound at 5 mM; format: ADME; settings: 5000 µM
Method in brief: as §1, with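 “4°C. Sodium dithionite was then added (final 58.88 mM, final HbS about 24 g%).” for “4°C.”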

[11] = Solubility ratio of the sickel cell haemoglobin with compound to sickle cell haemoglobin with out compound at 3 mM; format: ADME; settings: 3000 µM
Method in brief: as §1, with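 “4°C. Sodium dithionite was then added (final 58.88 mM, final HbS about 24 g%).” for “4°C.”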

[12] = as §2; format: ADME; settings: 9000 µM; remark: listed apart in the source
Method in brief: as §1, with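 “4°C. Sodium dithionite was then added (final 58.88 mM, final HbS about 24 g%).” for “4°C.”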

[13] = Solubility ratio of the sickell cell haemoglobin with compound to sickle cell haemoglobin with out compound at 5 mM; format: ADME; settings: 5000 µM
Method in brief: as §1, with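 “4°C. Sodium dithionite was then added (final 58.88 mM, final HbS about 24 g%).” for “4°C.”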

[14] = Solubility ratio of the sickell cell haemoglobin with compound to sickle cell haemoglobin with out compound at 7 mM; format: ADME; settings: 7000 µM
Method in brief: as §1, with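 “4°C. Sodium dithionite was then added (final 58.88 mM, final HbS about 24 g%).” for “4°C.”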

[15] = Solubility ratio of the sickell cell haemoglobin with compound to sickle cell haemoglobin with out compound at 9 mM; format: ADME; settings: 9000 µM
Method in brief: as §1, with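 “4°C. Sodium dithionite was then added (final 58.88 mM, final HbS about 24 g%).” for “4°C.”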

Row | SMILES | Solubility ratio [1] | Solubility ratio [3] | Solubility ratio [4] | Solubility ratio [5] | Diuretic activity [7] | also measured
1 | CC1(C2CCCC2)Cc2cc(OCCCC(=O)O)c(Cl)c(Cl)c2C1=O (stereo unspecified) | 0.961 |  |  |  |  | Solubility ratio [2]: 1.006
2 | CC/C(=C/c1ccc(OCC(=O)O)c(Cl)c1Cl)[N+](=O)[O-] | 1.086 | 1.051 | 1.096 | 1.131 |  | 
3 | CC1(c2ccccc2)Cc2cc(OCC(=O)O)c(Cl)c(Cl)c2C1=O (stereo unspecified) [INDACRINONE] | 0.989 |  |  |  |  | Solubility ratio [2]: 1; Diuretic activity [6]: 3
4 | C/C(=C/c1ccc(OCC(=O)O)cc1)[N+](=O)[O-] | 1.076 | 1.038 | 1.075 | 1.099 | 1 | 
5 | CCC(C(=O)c1ccc(OCC(=O)O)c(Cl)c1Cl)S(C)(=O)=O (stereo unspecified) |  |  |  |  |  | Solubility ratio [8]: 1.052; Solubility ratio [9]: 1.029
6 | CCC(C)C(=O)c1ccc(OCC(=O)O)c(Cl)c1Cl (stereo unspecified) |  |  |  |  | 2 | Solubility ratio [10]: 1.061; Solubility ratio [2]: 1.088
7 | CCC(SC)C(=O)c1ccc(OCC(=O)O)c(Cl)c1Cl (stereo unspecified) | 1.016 |  |  |  |  | Solubility ratio [2]: 1.073
8 | CCC1=Cc2cc(OCC(=O)O)c(Cl)c(Cl)c2C1=O | 1.09 | 1.074 | 1.103 | 1.12 | 5 | 
9 | CCC1=C(c2ccc(OCCCC(=O)O)c(Cl)c2Cl)OC(CC)(C(=O)c2ccc(OCCCC(=O)O)c(Cl)c2Cl)CC1 (stereo unspecified) | 1.059 |  |  | 1.039 |  | 
10 | CC(=O)C(=Cc1ccc(OCC(=O)O)c(Cl)c1Cl)C(C)=O |  |  |  |  | 6 | 
11 | CC/C(=C/c1ccc(C(=O)O)cc1Cl)[N+](=O)[O-] | 1.1 | 1.052 | 1.106 |  |  | Solubility ratio [12]: 1.15
12 | CC(C)C(Br)C(=O)c1ccc(OCC(=O)O)c(Cl)c1Cl (stereo unspecified) | 0.966 |  |  |  | 3 | Solubility ratio [2]: 0.983
13 | O=C(c1cccs1)c1cc2c(c(Cl)c1Cl)OC(C(=O)O)C2 (stereo unspecified) | 1.076 |  |  |  |  | Solubility ratio [2]: 1.08; Diuretic activity [6]: 0
14 | CC1(C2CCCC2)Cc2cc(OCC(=O)O)c(Cl)c(Cl)c2C1=O (stereo unspecified) | 1.01 |  |  |  |  | Solubility ratio [2]: 1.015; Diuretic activity [6]: 2
15 | C=C(CC)C(=O)c1c(Cl)cc(Cl)cc1OCC(=O)O | 1.08 | 1.048 | 1.103 | 1.129 |  | 
16 | C=C(CCC)C(=O)c1ccc(OC2(C(=O)O)CCC2)c(Cl)c1Cl | 1.085 | 1.057 | 1.099 | 1.143 |  | 
17 | CCC1=C(c2ccc(OCC(=O)O)c(Cl)c2Cl)OC(CC)(C(=O)c2ccc(OCC(=O)O)c(Cl)c2Cl)CC1 (stereo unspecified) |  |  |  |  | 0 | Solubility ratio [8]: 0.996; Solubility ratio [9]: 0.993
18 | CC/C(=C/c1ccc(OCC(=O)O)c(OC)c1)[N+](=O)[O-] | 1.128 | 1.085 | 1.159 | 1.207 |  | 
19 | CCC(CN(C)C)C(=O)c1ccc(OCC(=O)O)c(Cl)c1Cl.Cl (stereo unspecified) | 1.018 |  |  |  | 4 | Solubility ratio [2]: 1.168

Second part, led by results:

Row | Solubility ratio [1] | Solubility ratio [3] | Solubility ratio [4] | Solubility ratio [5] | SMILES | Diuretic activity [7] | also measured
20 | 1.115 | 1.082 | 1.155 | 1.149 | C=C(CCC)C(=O)c1ccc(OCCCC(=O)O)c(Cl)c1Cl |  | 
21 | 1.145 | 1.109 | 1.222 | 1.327 | C=C(CC)C(=O)c1ccc(OCC(=O)NCC(=O)O)c(Cl)c1Cl | 3 | 
22 | 1.086 |  | 1.125 | 1.164 | C=C(CC)C(=O)c1ccc(OCCCCCC(=O)O)c(Cl)c1Cl |  | Solubility ratio [11]: 1.063
23 | 1.224 | 1.107 | 1.287 | 1.309 | C=C(CC)C(=O)c1ccc(OCCCC(=O)NCC(=O)O)c(Cl)c1Cl |  | 
24 | 1.077 | 1.073 | 1.089 | 1.113 | C=C(CC)C(=O)c1ccc(OCCN(CC)CC)c(Cl)c1Cl |  | 
25 | 1.122 | 1.084 | 1.168 | 1.196 | C=C(CC)C(=O)c1ccc(OCCCC(=O)O)c(Cl)c1Cl |  | 
26 | 1.033 | 1.017 | 1.062 | 1.078 | C/C=C(\CC)C(=O)c1ccc(OCC(=O)O)c(Cl)c1Cl | 5 | 
27 | 1.125 | 1.07 | 1.151 | 1.184 | C=C(CC)C(=O)c1ccc(OCC(=O)O)c(Cl)c1Cl [ETHACRYNIC ACID] | 6 | 
28 |  | 1.112 |  |  | C=C(CC)C(=O)c1ccc(OCCC(=O)O)c(Cl)c1Cl |  | Solubility ratio [13]: 1.145; Solubility ratio [14]: 1.188; Solubility ratio [15]: 1.302
29 | 1.127 | 1.08 | 1.147 | 1.202 | C=C(CC)C(=O)c1ccc(OC2(C(=O)O)CCC2)c(Cl)c1Cl |  | 
30 | 1.06 | 1.033 | 1.067 | 1.095 | C=CC(=O)c1ccc(OCC(=O)O)c(Cl)c1Cl |  | 
31 | 1.094 | 1.05 | 1.183 | 1.237 | C=C(CC)C(=O)c1ccc(OC(C)(C)C(=O)O)c(Cl)c1Cl | 0 | 
32 | 1.129 | 1.081 | 1.2 | 1.308 | C=C(CC)C(=O)c1ccc(OCCCCC(=O)O)c(Cl)c1Cl |  | 

From ChEMBL document CHEMBL1124367, “Design, synthesis, and testing of potential antisickling agents. 7. Ethacrynic acid analogues” (J Med Chem, 1989)
